Measured values as given in paper PMC8301581 (Clinical and Translational Science, 2021).
Structures can show the parent of a compound that is named as a salt.

Tests used:
CEM = format: cell-based, human; details: CEM ALL cell line; α greater than zero = synergy, less than zero = antagonism
Method in brief: (§1)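 Cells were grown in RPMI-1640 with 2 mM glutamine and 10% FBS at 37°C, 5% CO₂, and were STR-authenticated and mycoplasma-negative. Mid-log-phase cells were exposed to serial dilutions of the drugs, alone or combined, then read by a modified MTT assay after 3 days. Interaction α (positive = synergy, negative = antagonism) was estimated by modified response surface modeling relative to additivity.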

NALM6 = format: cell-based, human; details: NALM6 ALL cell line; α greater than zero = synergy, less than zero = antagonism
Method in brief: as §1

hiPSC‐derived neurons [1] = format: cell-based, human; details: negative α = antagonism
Method in brief: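 After drug treatment, hiPSC-derived neurons were stained with 5 µg/ml Hoechst 33342 and 10 µg/ml Calcein AM for 10 min at room temperature. Cells were imaged at 10×, with at least 1000 cells per condition in each of five independent experiments. Per-cell values were collected for total neurite outgrowth, number of processes and number of branches. Combination α came from response surface modeling against an additive model.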

hiPSC‐derived neurons [2] = format: cell-based, human; details: 72 h, negative α = antagonism
Method in brief: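 Human iPSC-derived peripheral neurons (>90% pure; βIII-tubulin, MAP-2, peripherin and vGLUT2 positive; three lots) were kept per the supplier's protocol. Viability was read as ATP by CellTiter-Glo 2.0 at 72 h after drug treatment. Combination responses were fitted by modified response surface modeling. α is the interaction term versus the additive model: positive means synergy, negative means antagonism.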

[3] = In vivo pharmacokinetic studies in mice; details: for total plasma concentrations: mice, VCR 0.1 mg/kg intraperitoneal and DIP 200 mg/kg p.o.; for clearance: male, C57BL/6, mouse, plasma, intraperitoneal
C57BL/6 J mice = test: Mouse neurotoxicity assessment: mechanical allodynia; format: in vivo
[4] = test system: phospho‐histone H3 (Ser10); test: Western blot of phospho‐histone H3; format: cell-based, human; details: CEM, vincristine 2 nM for 24 h with increasing concentrations of DIP
[5] = test system: phospho‐histone H3 (Ser10); test: Western blot of phospho‐histone H3; format: cell-based, human; details: NALM6, vincristine 2 nM for 24 h with increasing concentrations of DIP
SORORIN [6] = test: Western blot of SORORIN protein level; format: cell-based, human; details: CEM, G2 synchronized cells, highest concentration of DIP 10 µM
SORORIN [7] = test: Western blot of SORORIN protein level; format: cell-based, human; details: NALM6, G2 synchronized cells, highest concentration of DIP 10 µM
[8] = clinical studies; cited from earlier work
CEM leukemia cells = test: Survival of NSG mice inoculated with human CEM leukemia cells; format: in vivo; details: once a week, 0.3mg/kg vincristine, p value <0.001
[9] = cited from earlier work

SMILES	CEM α (drug‐drug interaction between vincristine and second drug) (CEM)	NALM6 α (drug‐drug interaction between vincristine and second drug) (NALM6)	Branches α (drug‐drug interaction between vincristine and second drug) (hiPSC‐derived neurons [1])	Outgrowth α (drug‐drug interaction between vincristine and second drug) (hiPSC‐derived neurons [1])	Processes α (drug‐drug interaction between vincristine and second drug) (hiPSC‐derived neurons [1])	Viability α (drug‐drug interaction between vincristine and second drug) (hiPSC‐derived neurons [2])	total plasma concentrations [3]	paw withdrawal response, DIP administered with VCR versus VCR alone (C57BL/6 J mice; mice, DIP oral gavage with VCR intraperitoneal, day 1 to day 10)	phospho‐histone H3 (Ser10) levels [4]	phospho‐histone H3 (Ser10) levels [5]	SORORIN protein levels (SORORIN [6])	SORORIN protein levels (SORORIN [7])	plasma concentrations reported clinically [8]	clearance [3] [mL/min/kg]	clearance ([3]; 0.1 mg/kg) [mL/min/kg]	paw withdrawal responses (C57BL/6 J mice; mice receiving VCR alone)	survival of mice, VCR and vehicle versus controls (CEM leukemia cells)	plasma protein binding [9]
OCCN(CCO)c1nc(N2CCCCC2)c2nc(N(CCO)CCO)nc(N3CCCCC3)c2n1 [Dipyridamole]	11.6	4.45	−3.43	−1.98	−1.75	−3.7	≤ 5000 ng/mL	significantly lowered	dose‐dependent increase	dose‐dependent increase	lowest level of SORORIN protein	lowest level of SORORIN protein	≤ 6000 ng/mL					
CCOC(=O)c1ccc(C#Cc2ccc3c(c2)C(C)(C)CCS3)nc1 [Tazarotene]	0.945	1.42	−1.16	−1.63	−1.59	−0.72												
OCCOCCN1CCN(C2=Nc3ccccc3Sc3ccccc32)CC1 [Quetiapine fumarate]	0.787	2.33	−2.29	−1.67	−1.25	−0.007												
CC[C@]1(O)C[C@H]2CN(CCc3c([nH]c4ccccc34)[C@@](C(=O)OC)(c3cc4c(cc3OC)N(C=O)[C@H]3[C@@](O)(C(=O)OC)[C@H](OC(C)=O)[C@]5(CC)C=CCN6CC[C@]43[C@@H]65)C2)C1 [VCR, Vincristine]							up to 10 ng/ml						up to 31.2 ng/ml	81.3	99.3	significant increase	significantly prolonged survival	around 75%
